Measured values reported in ChEMBL document CHEMBL3856209, “Novel pyrazolopyridine derivatives as potential angiogenesis inhibitors: Synthesis, biological evaluation and transcriptome-based mechanistic analysis” (Eur J Med Chem, 2016).
Activity calls are given as the source filed them.

What was measured:
HUVEC [1] = assay: Effect on BIRC5 gene expression in serum-starved HUVEC after 6 hrs by microarray analysis relative to control; format: functional, Homo sapiens
Outline: (§1)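 Serum-starved confluent HUVEC treated with 2 μM compound or DMSO in 2.5% FBS for 6 h or 24 h; RNA hybridized to Illumina Human-HT12 arrays. Data background-corrected, vst-transformed and rsn-normalized. Differential probes called by moderated paired t-test (limma) at p < 0.05 and log2 fold change >|0.5| vs DMSO.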

HUVEC [2] = assay: Effect on SIVA1 gene expression in serum-starved HUVEC after 6 hrs by microarray analysis relative to control; format: functional, Homo sapiens
HUVEC [3] = assay: Effect on ZAK gene expression in serum-starved HUVEC after 6 hrs by microarray analysis relative to control; format: functional, Homo sapiens
HUVEC [4] = assay: Effect on RHOB gene expression in serum-starved HUVEC after 24 hrs by microarray analysis relative to control; format: functional, Homo sapiens
HUVEC [5] = assay: Effect on LPIN1 gene expression in serum-starved HUVEC after 6 hrs by microarray analysis relative to control; format: functional, Homo sapiens
HUVEC [6] = assay: Effect on EGR1 gene expression in serum-starved HUVEC after 24 hrs by microarray analysis relative to control; format: functional, Homo sapiens
Outline: (§2)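 Confluent, serum-starved HUVEC (pooled from 3–5 donors, passage ≤4) treated with 2 μM compound or vehicle with 2.5% FBS for 6 h or 24 h. Total RNA hybridized to Illumina Human-HT12 arrays. Data were background-corrected, vst-transformed and rsn-normalized. Hits called by moderated paired t-test versus DMSO-treated cells, p < 0.05 and log2 fold change >|0.5|.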

HUVEC [7] = assay: Effect on FDPS gene expression in serum-starved HUVEC after 6 hrs by microarray analysis relative to control; format: functional, Homo sapiens
Outline: (§3)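 Serum-starved confluent HUVEC (primary, pooled from 3–5 donors, passage ≤4) treated with 2 μM test compound or DMSO vehicle (working dilutions ≤0.1% v/v) in presence of 2.5% FBS for 6 h or 24 h; total RNA hybridized to Illumina Human-HT12 arrays; background correction, vst, rsn normalization; moderated paired t-test versus DMSO, thresholds p < 0.05 and log2 fold change >|0.5|.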

HUVEC [8] = assay: Effect on HAVCR2 gene expression in serum-starved HUVEC after 6 hrs by microarray analysis relative to control; format: functional, Homo sapiens
Outline: (§4)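 Confluent serum-starved HUVEC (primary, pooled from 3–5 donors, passage ≤4) treated with 2 μM compound or DMSO vehicle in 2.5% FBS for 6 h or 24 h. Total RNA hybridized to Illumina Human-HT12 arrays, background-corrected, vst-transformed and rsn-normalized. Differential expression versus DMSO by moderated paired t-test (p < 0.05, |log2 fold change| > 0.5).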

HUVEC [9] = assay: Effect on MYLIP gene expression in serum-starved HUVEC after 6 hrs by microarray analysis relative to control; format: functional, Homo sapiens
HUVEC [10] = assay: Effect on VCAM1 gene expression in serum-starved HUVEC after 6 hrs by microarray analysis relative to control; format: functional, Homo sapiens
HUVEC [11] = assay: Effect on SCD gene expression in serum-starved HUVEC after 6 hrs by microarray analysis relative to control; format: functional, Homo sapiens
HUVEC [12] = assay: Effect on IL1RL1 gene expression in serum-starved HUVEC after 24 hrs by microarray analysis relative to control; format: functional, Homo sapiens
HUVEC [13] = assay: Effect on RACGAP1 gene expression in serum-starved HUVEC after 6 hrs by microarray analysis relative to control; format: functional, Homo sapiens
HUVEC [14] = assay: Effect on PLA2G4C gene expression in serum-starved HUVEC after 6 hrs by microarray analysis relative to control; format: functional, Homo sapiens
Outline: (§5)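 Serum-starved confluent HUVEC (pooled from 3–5 donors, passage ≤4) were treated with 2 μM compound or vehicle in 2.5% FBS for 6 h or 24 h, and total RNA was isolated. Hybridization was on Illumina Human-HT12. Data were processed with bgAdjust, vst and rsn normalization. Changes versus DMSO were called by moderated paired t-test at p < 0.05 and |log2 fold change| > 0.5.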

HUVEC [15] = assay: Effect on LIPG gene expression in serum-starved HUVEC after 24 hrs by microarray analysis relative to control; format: functional, Homo sapiens
HUVEC [16] = assay: Effect on CDK1 gene expression in serum-starved HUVEC after 6 hrs by microarray analysis relative to control; format: functional, Homo sapiens; outline: as §1
HUVEC [17] = assay: Effect on LSS gene expression in serum-starved HUVEC after 24 hrs by microarray analysis relative to control; format: functional, Homo sapiens; outline: as §5
HUVEC [18] = assay: Effect on ABCA1 gene expression in serum-starved HUVEC after 6 hrs by microarray analysis relative to control; format: functional, Homo sapiens; outline: as §4
HUVEC [19] = assay: Effect on TUBB2B gene expression in serum-starved HUVEC after 24 hrs by microarray analysis relative to control; format: functional, Homo sapiens
HUVEC [20] = assay: Effect on CDCA5 gene expression in serum-starved HUVEC after 6 hrs by microarray analysis relative to control; format: functional, Homo sapiens; outline: as §1
HUVEC [21] = assay: Effect on CYBA gene expression in serum-starved HUVEC after 6 hrs by microarray analysis relative to control; format: functional, Homo sapiens; outline: as §4
HUVEC [22] = assay: Effect on CENPW gene expression in serum-starved HUVEC after 24 hrs by microarray analysis relative to control; format: functional, Homo sapiens; outline: as §3
HUVEC [23] = assay: Effect on ACACA gene expression in serum-starved HUVEC after 6 hrs by microarray analysis relative to control; format: functional, Homo sapiens; outline: as §1
HUVEC [24] = assay: Effect on ACLY gene expression in serum-starved HUVEC after 6 hrs by microarray analysis relative to control; format: functional, Homo sapiens; outline: as §1
HUVEC [25] = assay: Effect on RNU4ATAC gene expression in serum-starved HUVEC after 24 hrs by microarray analysis relative to control; format: functional, Homo sapiens
HUVEC [26] = assay: Effect on ESM1 gene expression in serum-starved HUVEC after 24 hrs by microarray analysis relative to control; format: functional, Homo sapiens; outline: as §4
HUVEC [27] = assay: Effect on CDKN3 gene expression in serum-starved HUVEC after 6 hrs by microarray analysis relative to control; format: functional, Homo sapiens; outline: as §1
HUVEC [28] = assay: Effect on SPRY4 gene expression in serum-starved HUVEC after 24 hrs by microarray analysis relative to control; format: functional, Homo sapiens
HUVEC [29] = assay: Effect on GINS2 gene expression in serum-starved HUVEC after 6 hrs by microarray analysis relative to control; format: functional, Homo sapiens; outline: as §2
HUVEC [30] = assay: Effect on ASAP1 gene expression in serum-starved HUVEC after 6 hrs by microarray analysis relative to control; format: functional, Homo sapiens; outline: as §4
HUVEC [31] = assay: Effect on YES1 gene expression in serum-starved HUVEC after 6 hrs by microarray analysis relative to control; format: functional, Homo sapiens
HUVEC [32] = assay: Effect on CYP4X1 gene expression in serum-starved HUVEC after 6 hrs by microarray analysis relative to control; format: functional, Homo sapiens; outline: as §2
[33] = Upregulation of INSIG1 gene expression in serum-starved HUVEC at 2 uM after 24 hrs by qRT-PCR analysis; format: functional, cell-based; settings: Homo sapiens
HUVEC [34] = assay: Effect on CTHRC1 gene expression in serum-starved HUVEC after 6 hrs by microarray analysis relative to control; format: functional, Homo sapiens; outline: as §2
HUVEC [35] = assay: Effect on SND1-IT1 gene expression in serum-starved HUVEC after 24 hrs by microarray analysis relative to control; format: functional, Homo sapiens
HUVEC [36] = assay: Effect on HINT3 gene expression in serum-starved HUVEC after 6 hrs by microarray analysis relative to control; format: functional, Homo sapiens; outline: as §2
HUVEC [37] = assay: Effect on MIR181A2HG gene expression in serum-starved HUVEC after 6 hrs by microarray analysis relative to control; format: functional, Homo sapiens; outline: as §5
HUVEC [38] = assay: Effect on IL10 gene expression in serum-starved HUVEC after 24 hrs by microarray analysis relative to control; format: functional, Homo sapiens; outline: as §2

COc1ccc(Cn2nc(-c3ccccc3)c3cc(Cl)nc(N4CCNCC4)c32)cc1
fold change (FC) (HUVEC [1]): 0.0293 | log2FC (HUVEC [2]): -0.2087 | log2FC (HUVEC [3]): 0.5589 | log2FC (HUVEC [4]): 0.5108

COc1ccc(Cn2nc(-c3ccccc3)c3cc(Nc4ccc(N5CCN(C)CC5)cc4)nc(N4CCN(C)CC4)c32)cc1
fold change (FC) (HUVEC [5]): 0.2925 | log2FC (HUVEC [6]): 0.5707 | fold change (FC) (HUVEC [7]): -0.059 | fold change (FC) (HUVEC [8]): 0.9139 | fold change (FC) (HUVEC [9]): -0.5593 | log2FC (HUVEC [10]): 0.1271 | log2FC (HUVEC [11]): 0.7444 | fold change (FC) (HUVEC [12]): -0.5903 | log2FC (HUVEC [13]): -0.171 | fold change (FC) (HUVEC [14]): 0.3857 | log2FC (HUVEC [15]): 1.1948 | log2FC (HUVEC [16]): -0.1173 | log2FC (HUVEC [17]): 1.6178 | fold change (FC) (HUVEC [18]): 0.0783 | log2FC (HUVEC [19]): 0.8576 | fold change (FC) (HUVEC [20]): 0.0694 | fold change (FC) (HUVEC [21]): 0.1437 | fold change (FC) (HUVEC [22]): -0.5146 | fold change (FC) (HUVEC [23]): 0.1305 | fold change (FC) (HUVEC [24]): 0.4312 | log2FC (HUVEC [25]): -0.0618 | fold change (FC) (HUVEC [26]): 0.8252 | log2FC (HUVEC [27]): -0.0153 | fold change (FC) (HUVEC [28]): 0.9471 | log2FC (HUVEC [29]): -0.1389 | fold change (FC) (HUVEC [30]): 0.6103 | log2FC (HUVEC [31]): 0.3231 | fold change (FC) (HUVEC [32]): 0.4504 | Activity [33]: Active | log2FC (HUVEC [34]): -0.0221

COc1ccc(Cn2nc(-c3ccccc3)c3cc(Nc4ccc(N5CCN(C)CC5)cc4)nc(N4CCNCC4)c32)cc1
log2FC (HUVEC [35]): 0.603 | log2FC (HUVEC [36]): -0.0444 | log2FC (HUVEC [37]): -0.0835 | log2FC (HUVEC [38]): 0.5464
